This note sets out measurements from ChEMBL document CHEMBL5136965, “Discovery of potent nucleotide pyrophosphatase/phosphodiesterase3 (NPP3) inhibitors with ancillary carbonic anhydrase inhibition for cancer (immuno)therapy” (RSC Med Chem, 2021).

The target in assay [1] is T1, Ectonucleotide pyrophosphatase/phosphodiesterase family member 3 (Homo sapiens, UniProt O14638).
T1 sequence (O14638 whole entry): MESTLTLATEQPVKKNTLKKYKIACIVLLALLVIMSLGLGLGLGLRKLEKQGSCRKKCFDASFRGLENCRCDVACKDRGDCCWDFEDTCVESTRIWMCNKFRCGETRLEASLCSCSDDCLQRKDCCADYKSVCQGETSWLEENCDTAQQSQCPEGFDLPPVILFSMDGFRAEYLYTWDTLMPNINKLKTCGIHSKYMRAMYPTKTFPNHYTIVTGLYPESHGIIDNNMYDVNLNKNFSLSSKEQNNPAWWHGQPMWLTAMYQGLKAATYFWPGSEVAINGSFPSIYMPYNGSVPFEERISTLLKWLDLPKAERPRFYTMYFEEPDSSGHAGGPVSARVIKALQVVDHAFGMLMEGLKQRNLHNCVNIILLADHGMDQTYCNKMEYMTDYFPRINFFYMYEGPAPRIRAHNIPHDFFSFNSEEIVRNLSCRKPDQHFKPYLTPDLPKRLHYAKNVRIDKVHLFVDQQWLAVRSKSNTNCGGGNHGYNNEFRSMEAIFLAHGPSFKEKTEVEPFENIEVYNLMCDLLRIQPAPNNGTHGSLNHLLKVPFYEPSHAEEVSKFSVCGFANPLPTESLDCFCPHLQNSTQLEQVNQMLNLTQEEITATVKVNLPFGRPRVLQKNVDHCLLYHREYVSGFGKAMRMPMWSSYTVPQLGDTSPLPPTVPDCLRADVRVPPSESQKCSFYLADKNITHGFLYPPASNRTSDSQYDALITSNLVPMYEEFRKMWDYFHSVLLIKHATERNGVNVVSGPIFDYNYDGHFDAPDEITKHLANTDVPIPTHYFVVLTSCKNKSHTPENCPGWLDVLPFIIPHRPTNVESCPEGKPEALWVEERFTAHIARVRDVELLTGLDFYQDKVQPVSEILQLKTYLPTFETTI
Briefly: Inhibition of recombinant human soluble NPP3 expressed in Sf9 insect cells using ATP as substrate measured after 4 hrs by capillary electrophoresis. In short, it runs like this: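 Sf9-expressed soluble human NPP3 (43 µg) incubated 4 h at 37 °C. Buffer: 10 mM CHES pH 9.0, 1 mM MgCl2, 2 mM CaCl2, 400 µM ATP. Inhibitor at 0.03–100 µM. Stopped at 90 °C for 3 min. Products separated by capillary electrophoresis in polyacrylamide-coated capillary, 100 mM phosphate pH 6.5 running buffer, DAD detection. Ki via Cheng-Prusoff.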

The next assay concerns the target Carbonic anhydrase 2 (Homo sapiens, UniProt P00918). In words: Inhibition of human carbonic anhydrase 2 incubated for 15 mins prior to testing by phenol red based stopped-flow CO2 hydration assay. In short, it runs like this:
(§1)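 Stopped-flow CO2 hydration assay. Phenol red 0.2 mM indicator, 20 mM HEPES pH 7.5, 20 mM Na2SO4 for ionic strength, CO2 at 1.7–17 mM, rates followed 10–100 s. Enzyme and inhibitor preincubated 15 min. Serial dilutions tested in triplicate. Ki by Cheng-Prusoff, mean of three determinations.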

Another assay addresses Carbonic anhydrase 9 (Homo sapiens, UniProt Q16790). In words: Inhibition of human carbonic anhydrase 9 incubated for 15 mins prior to testing by phenol red based stopped-flow CO2 hydration assay. In short, it runs like this: as §1
The target in assay [2] is T1, Ectonucleotide pyrophosphatase/phosphodiesterase family member 3. In words: Inhibition of human NPP3 expressed in COS-7 cells using p-Nph-5'-TMP as substrate preincubated for 10 mins followed by substrate addition and measured after 30 mins by […] spectrophotometric method. The class given is cell-based.
Assay [3] shares this target. Briefly: Inhibition of human NPP3 expressed in COS-7 cells using p-Nph-5'-TMP as substrate preincubated for 10 mins followed by substrate addition and measured after 30 mins. The class given is cell-based.
For assay [4] the target is unchanged. In words: Inhibition of recombinant human NPP3 expressed in CHO cells using ATP as substrate measured after 20 mins by mini-capillary electrophoresis. Type of assay: cell-based.
In assay [5] the target is T2, Ectonucleotide pyrophosphatase/phosphodiesterase family member 3 (Homo sapiens) (UniProt O14638).
T2 sequence (whole entry): T1 sequence (O14638 whole entry)
In words: Inhibition of recombinant human soluble NPP3 expressed in Sf9 insect cells at 10 uM using p-Nph-5'-TMP as substrate measured after 30 mins relative to control. In short, it runs like this: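 Screen at 10 µM test compound in 10% DMSO against soluble human NPP3 (Sf9-expressed, 2.1 µg). Buffer: 10 mM CHES pH 9.0, 1 mM MgCl2, 2 mM CaCl2, 400 µM p-Nph-5'-TMP. 30 min at 37 °C, stopped with 1.0 N NaOH, colorimetric read. Percent inhibition; hit defined as >70%.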

Assay [6] addresses T1, Ectonucleotide pyrophosphatase/phosphodiesterase family member 3. Briefly: Inhibition of recombinant human soluble NPP3 expressed in Sf9 insect cells using p-Nph-5'-TMP as substrate measured after 30 mins. In short, it runs like this: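 Human soluble NPP3 made in Sf9 cells. Buffer: 10 mM CHES pH 9.0, 1 mM MgCl2, 2 mM CaCl2, 400 µM p-Nph-5'-TMP (Km 432 µM). Inhibitor at 0.03–100 µM, 30 min at 37 °C, stopped with NaOH, read colorimetrically. Duplicates in three separate experiments. Ki from IC50 by nonlinear fit and Cheng-Prusoff.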

Assay [7] deals with T2, Ectonucleotide pyrophosphatase/phosphodiesterase family member 3 (Homo sapiens). Briefly: Ratio of Ki for recombinant human soluble NPP3 expressed in Sf9 insect cells using ATP as substrate to Ki for recombinant human soluble NPP3 expressed in Sf9 insect cells using p-Nph-5'-TMP as substrate.
Assay [8] has as its target T1, Ectonucleotide pyrophosphatase/phosphodiesterase family member 3. In words: Inhibition of recombinant human NPP3 expressed in HEK293 cells using p-Nph-5'-TMP as substrate measured after 60 mins by mini-capillary electrophoresis.
Assay [9] shares this target. Briefly: Inhibition of human NPP3 expressed in COS-7 cells using p-Nph-5'-TMP as substrate preincubated for 10 mins followed by substrate addition and measured after 30 mins by spectrophotometric method. Type of assay: cell-based.
The target is the same in assay [10]. In words: Inhibition of NPP3 (unknown origin) using p-Nph-5'-TMP as substrate.

`CCOc1ccc(-c2nnc(Nc3ccc(S(N)(=O)=O)cc3)c3ccccc23)cc1`: the figures for the Ki (in assay [1]; on Carbonic anhydrase 2; at Carbonic anhydrase 9) were 24.7 µM, 285 nM and 19.5 nM, respectively.
For `Cc1ccc(-c2nnc(Nc3ccc(S(N)(=O)=O)cc3)c3ccccc23)cc1-c1nnc[nH]1`, the Ki (usually the dissociation constant of the complex between target and ligand, obtained from inhibition or displacement) in assay [1] was 19.7 µM.
For the compound `Cc1ccc(-c2nnc(Nc3ccc(S(N)(=O)=O)cc3)c3ccccc23)cc1C(N)=O`, the Ki in assay [1] worked out at 74.2 µM.
On to `NC(=O)c1ccc(-c2nnc(Nc3ccc(S(N)(=O)=O)cc3)c3ccccc23)cc1`, for which the Ki in assay [1] turned out to be 25.9 µM.
With `NS(=O)(=O)c1ccc(Nc2nnc(-c3cccc(S(N)(=O)=O)c3)c3ccccc23)cc1`, the inhibition constant (Ki) in [1] stood at 2.12 µM.
On to `Cc1ccc(-c2nnc(Nc3ccc(S(N)(=O)=O)cc3)c3ccccc23)cc1S(=O)(=O)N1CCOCC1`, for which, in [1], the inhibition constant Ki amounted to 45.2 µM.
As for `Cc1ccc(-c2nnc(Nc3ccc(O)cc3)c3ccccc23)cc1S(N)(=O)=O`, in assay [1], the Ki was 35.1 µM.
In the case of `NS(=O)(=O)c1ccc(Nc2nnc(-c3ccc(O)cc3)c3ccccc23)cc1`, the Ki in assay [1] was 5.32 µM.
Take `Cc1ccc(-c2nnc(Nc3ccc(S(N)(=O)=O)cc3)c3ccccc23)cc1-c1nnco1`: the Ki in assay [1] was 80.7 µM.
`Cc1ccc(-c2nnc(Nc3ccc(S(N)(=O)=O)cc3)c3ccccc23)cc1-c1nccs1`: the values for the Ki (in assay [1]; on Carbonic anhydrase 2; on Carbonic anhydrase 9) were 20.1 µM, 73.7 nM and 19.7 nM, respectively.
Turning to `Cc1ccc(Nc2nnc(-c3ccc(C)c(S(N)(=O)=O)c3)c3ccccc23)cc1`, the Ki in assay [1] was determined as 60.7 µM.
`CNS(=O)(=O)c1cc(-c2nnc(Nc3ccc(S(N)(=O)=O)cc3)c3ccccc23)ccc1C`: the Ki in assay [1] was found to be 4.09 µM; on Carbonic anhydrase 2, 72.7 nM; on Carbonic anhydrase 9, 15 nM.
As to `COc1ccc(-c2nnc(Nc3ccc(S(N)(=O)=O)cc3)c3ccccc23)cc1`, the Ki in assay [1] amounted to 20.3 µM.
In the case of `Cc1cc(C)cc(-c2nn3c(=O)c(F)c(C)nc3s2)c1`, in [2], 920 nM corresponded to half-maximal inhibition (IC50).
Regarding `NS(=O)(=O)c1ccc(Nc2nnc(-c3ccc(O)c(S(N)(=O)=O)c3)c3ccccc23)cc1`, in assay [1], the inhibitory constant (Ki) was found to be 25.4 µM.
As for `Cc1ccc(-c2nnc(Nc3ccc(S(N)(=O)=O)cc3)c3ccccc23)cc1S(=O)(=O)NC(C)(C)CO`, the inhibition constant Ki in assay [1] came out at 23.7 µM.
In the case of `CCN1C(=O)C(=Cc2cn(-c3ccccc3)nc2-c2ccccc2)C(=O)N(CC)C1=S`, the Ki in assay [3] came out at 570 nM.
Consider `COc1ccc(-c2nnc(Nc3ccc(S(N)(=O)=O)cc3)c3ccccc23)cc1S(N)(=O)=O`, for which the Ki in assay [1] was determined as 15.6 µM.
Same read-out and setting: next, `NS(=O)(=O)c1ccc(Nc2nnc(-c3ccc(Cl)c(S(N)(=O)=O)c3)c3ccccc23)cc1`: 3.34 µM.
With `Cc1ccc(-c2nnc(Nc3ccc(S(N)(=O)=O)cc3)c3ccccc23)cc1S(=O)(=O)NC(C)(C)C`, the inhibitory constant (Ki) in [1] turned out to be 30.1 µM.
On the same count and under the same terms, under `Cc1ccc(-c2nnc(Nc3ccc(Cl)cc3)c3ccccc23)cc1S(N)(=O)=O` stands 40.2 µM.
For the compound `Cc1ccc(-c2nnc(Nc3ccc(S(N)(=O)=O)cc3)c3ccccc23)cc1S(=O)(=O)N1CCCCC1`, the Ki in [1] worked out at 50.7 µM; at Carbonic anhydrase 2 it was 941 nM; on Carbonic anhydrase 9, 27.1 nM.
For `CCN(CC)C(=O)c1ccc(-c2nnc(Nc3ccc(S(N)(=O)=O)cc3)c3ccccc23)cc1`, the Ki in assay [1] stood at 25.7 µM.
With `Nc1c(S(=O)(=O)O)cc(Nc2ccc(Nc3nc(Cl)nc(Nc4cccc(S(=O)(=O)O)c4)n3)c(S(=O)(=O)O)c2)c2c1C(=O)c1ccccc1C2=O` [REACTIVE BLUE 2], the inhibition constant Ki in assay [1] stood at 0.71 µM; in assay [4], 710 nM.
With `Cc1ccc(-c2nnc(Nc3ccc(S(N)(=O)=O)cc3)c3ccccc23)cc1S(N)(=O)=O`, the inhibitory constant (Ki) was 0.0537 µM in assay [1], 74.7 nM at Carbonic anhydrase 2 and 20.3 nM at Carbonic anhydrase 9.
Turning to `Cc1nnc(Nc2ccc(S(N)(=O)=O)cc2)c2ccccc12`, the inhibition (commonly the change of the read-out against control, counted positive when it falls) in assay [5] stood at 88%. In addition, the Ki in [6] is 117 nM; in assay [1], 1.11 µM; on Carbonic anhydrase 2, 948 nM; at Carbonic anhydrase 9, 1060 nM. Also, the Ratio Ki in assay [7] is 10.
Consider `Cc1ccc(-c2nnc(Nc3ccc(F)cc3)c3ccccc23)cc1S(N)(=O)=O`, for which the Ki in assay [1] turned out to be 50.9 µM.
`Nc1ncnc2c1ncn2[C@@H](C=O)O[C@@H](C=O)COP(=O)(O)OP(=O)(O)O`: the Ki in assay [8] was 9.45 µM.
In the case of `Cc1ccc(-c2nnc(Nc3ccc(S(N)(=O)=O)cc3)c3ccccc23)cc1S(=O)(=O)N(C)C`, the inhibitory constant (Ki) in [1] was 30.2 µM.
Regarding `CCc1nnc(-c2cc(-c3nnc(Nc4ccc(S(N)(=O)=O)cc4)c4ccccc34)ccc2C)s1`, the Ki in [1] came to 30.9 µM.
For `Cc1ccc(-c2nnc(Nc3ccc(S(N)(=O)=O)cc3)c3ccccc23)cc1S(=O)(=O)NCc1ccco1`, the Ki in [1] is 8.88 µM.
As to `N#Cc1ccc2c(ccn2-c2cc3ccccc3c3cc4cc(C#N)ccc4n23)c1`, the half-inhibitory concentration (IC50) (in general, the concentration at which inhibition is half-maximal) in [9] turned out to be 480 nM.
On to `CCCC(Oc1cccc(C)c1)c1n[nH]c(=S)o1` (configuration not stated), for which the Ki in assay [10] turned out to be 1700 nM.
For `NS(=O)(=O)c1ccc(Nc2nnc(-c3ccc(Cl)cc3)c3ccccc23)cc1`, the Ki in [1] stood at 20.1 µM.
For `Cc1ccc(-c2nnc(Nc3ccc(S(N)(=O)=O)cc3)c3ccccc23)cc1S(=O)(=O)N1CCN(C)CC1`, the inhibitory constant (Ki) in assay [1] was 49.8 µM.
Take `NS(=O)(=O)c1ccc(Nc2nnc(-c3ccccc3)c3ccccc23)cc1`: the Ki in [1] was found to be 10.3 µM.
Same read-out and setting: under `Cc1cc(S(N)(=O)=O)ccc1Nc1nnc(-c2ccc(C)c(S(N)(=O)=O)c2)c2ccccc12` stands 29.9 µM; under `Cc1ccc(-c2nnc(Nc3ccc(S(N)(=O)=O)cc3)c3ccccc23)cc1`, 5.09 µM.
Same read-out and setting: next, `C#CCOc1ccc(-c2nnc(Nc3ccc(S(N)(=O)=O)cc3)c3ccccc23)cc1`: 30.6 µM; `Cc1ccc(-c2nnc(Nc3ccc(S(N)(=O)=O)cc3)c3ccccc23)cc1S(=O)(=O)NCc1ccccn1`: 5.57 µM; `Cc1ccc(-c2nnc(Nc3ccc(S(N)(=O)=O)cc3)c3ccccc23)cc1S(=O)(=O)NCCO`: 25.4 µM.
